Source: ChEMBL document CHEMBL4811308, “Design, synthesis and broad spectrum antibreast cancer activity of diarylindoles via induction of apoptosis in aggressive breast cancer cells” (Bioorg Med Chem, 2021)

Experiments:
Format in all cases: organism-based
[1] = Acute toxicity in Swiss albino mouse assessed as SGPT level at 5 mg/kg, po administered once and observed for 7 days (reference value: 12.65 +/- 2.98 U/L); settings: in vivo, 168 h, time 7 day
[2] = Acute toxicity in Swiss albino mouse assessed as creatinine level at 50 mg/kg, po administered once and observed for 7 days (reference value: 0.11 +/- 0.03 mg/dL); settings: in vivo, 168 h, time 7 day
[3] = Acute toxicity in Swiss albino mouse assessed as absolute kidney weight at 5 to 300 mg/kg, po administered once and observed for 7 days; settings: in vivo, 168 h, dose 5-300 mg/kg, time 7 day
In short: (§1)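 Acute oral toxicity per OECD guideline 423; mice 20–25 g, 3 male + 3 female per group, acclimatized 7 days at 22 ± 5 °C, 12 h light/dark. Compound dissolved in minimal DMSO, diluted in 0.7% CMC, single oral dose of 5, 50 or 300 mg/kg; controls given vehicle only. Clinical signs checked hourly on dosing day, then daily. Samples and body weights taken on day 7.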

[4] = Acute toxicity in Swiss albino mouse assessed as relative liver weight at 5 to 300 mg/kg, po administered once and observed for 7 days; settings: in vivo, 168 h, dose 5-300 mg/kg, time 7 day; in short: as §1
[5] = Acute toxicity in Swiss albino mouse assessed as SGOT level at 300 mg/kg, po administered once and observed for 7 days (reference value: 22.94 +/- 4.04 U/L); settings: in vivo, 168 h, time 7 day
[6] = Acute toxicity in Swiss albino mouse assessed as bilirubin level at 300 mg/kg, po administered once and observed for 7 days (reference value: 0.44 +/- 0.06 mg/dl); settings: in vivo, 168 h, time 7 day
[7] = Acute toxicity in Swiss albino mouse assessed as ALP level at 300 mg/kg, po administered once and observed for 7 days (reference value: 123.22 +/- 16.04 U/L); settings: in vivo, 168 h, time 7 day
[8] = Acute toxicity in Swiss albino mouse assessed as bilirubin level at 50 mg/kg, po administered once and observed for 7 days (reference value: 0.44 +/- 0.06 mg/dl); settings: in vivo, 168 h, time 7 day
[9] = Acute toxicity in Swiss albino mouse assessed as WBC level at 5 mg/kg, po administered once and observed for 7 days (reference value: 8.55 +/- 2.71 /mm3); settings: in vivo, 168 h, time 7 day
[10] = Acute toxicity in Swiss albino mouse assessed as ALP level at 5 mg/kg, po administered once and observed for 7 days (reference value: 123.22 +/- 16.04 U/L); settings: in vivo, 168 h, time 7 day
[11] = Acute toxicity in Swiss albino mouse assessed as protein level at 5 mg/kg, po administered once and observed for 7 days (reference value: 2.01 +/- 0.11 mg/ml); settings: in vivo, 168 h, time 7 day
[12] = Acute toxicity in Swiss albino mouse assessed as protein level at 300 mg/kg, po administered once and observed for 7 days (reference value: 2.01 +/- 0.11 mg/ml); settings: in vivo, 168 h, time 7 day
[13] = Acute toxicity in Swiss albino mouse assessed as WBC level at 300 mg/kg, po administered once and observed for 7 days (reference value: 8.55 +/- 2.71 /mm3); settings: in vivo, 168 h, time 7 day
[14] = Acute toxicity in Swiss albino mouse assessed as effect on posture at 5 to 300 mg/kg, po administered once and observed for 7 days; settings: in vivo, 168 h, dose 5-300 mg/kg, time 7 day; in short: as §1
[15] = Acute toxicity in Swiss albino mouse assessed as SGPT level at 300 mg/kg, po administered once and observed for 7 days (reference value: 12.65 +/- 2.98 U/L); settings: in vivo, 168 h, time 7 day
[16] = Acute toxicity in Swiss albino mouse assessed as cholesterol level at 5 mg/kg, po administered once and observed for 7 days (reference value: 122.05 +/- 8.12 mg/dl); settings: in vivo, 168 h, time 7 day
[17] = Acute toxicity in Swiss albino mouse assessed as RBC level at 300 mg/kg, po administered once and observed for 7 days (reference value: 9.21 +/- 0.32 /mm3); settings: in vivo, 168 h, time 7 day
[18] = Acute toxicity in Swiss albino mouse assessed as creatinine level at 5 mg/kg, po administered once and observed for 7 days (reference value: 0.11 +/- 0.03 mg/dL); settings: in vivo, 168 h, time 7 day
[19] = Acute toxicity in Swiss albino mouse assessed as absolute spleen weight at 5 to 300 mg/kg, po administered once and observed for 7 days; settings: in vivo, 168 h, dose 5-300 mg/kg, time 7 day; in short: as §1
[20] = Acute toxicity in Swiss albino mouse assessed as hemoglobin level at 300 mg/kg, po administered once and observed for 7 days (reference value: 17.35 +/- 0.3 gm/dl); settings: in vivo, 168 h, time 7 day
[21] = Acute toxicity in Swiss albino mouse assessed as hemoglobin level at 50 mg/kg, po administered once and observed for 7 days (reference value: 17.35 +/- 0.3 gm/dl); settings: in vivo, 168 h, time 7 day
[22] = Acute toxicity in Swiss albino mouse assessed as cholesterol level at 50 mg/kg, po administered once and observed for 7 days (reference value: 122.05 +/- 8.12 mg/dl); settings: in vivo, 168 h, time 7 day
[23] = Acute toxicity in Swiss albino mouse assessed as SGOT level at 50 mg/kg, po administered once and observed for 7 days (reference value: 22.94 +/- 4.04 U/L); settings: in vivo, 168 h, time 7 day
[24] = Acute toxicity in Swiss albino mouse assessed as ALP level at 50 mg/kg, po administered once and observed for 7 days (reference value: 123.22 +/- 16.04 U/L); settings: in vivo, 168 h, time 7 day
[25] = Acute toxicity in Swiss albino mouse assessed as hemoglobin level at 5 mg/kg, po administered once and observed for 7 days (reference value: 17.35 +/- 0.3 gm/dl); settings: in vivo, 168 h, time 7 day
[26] = Acute toxicity in Swiss albino mouse assessed as bilirubin level at 5 mg/kg, po administered once and observed for 7 days (reference value: 0.44 +/- 0.06 mg/dl); settings: in vivo, 168 h, time 7 day
[27] = Acute toxicity in Swiss albino mouse assessed as cholesterol level at 300 mg/kg, po administered once and observed for 7 days (reference value: 122.05 +/- 8.12 mg/dl); settings: in vivo, 168 h, time 7 day
[28] = Acute toxicity in Swiss albino mouse assessed as body weight at 300 mg/kg, po administered once and observed for 7 days (reference value: 22.75 +/- 0.93 gm); settings: in vivo, 168 h, time 7 day
[29] = Acute toxicity in Swiss albino mouse assessed as triglyceride level at 5 mg/kg, po administered once and observed for 7 days (reference value: 81.12 +/- 7.75 mg/dl); settings: in vivo, 168 h, time 7 day
[30] = Acute toxicity in Swiss albino mouse assessed as mortality at 5 to 300 mg/kg, po administered once and observed for 7 days; settings: in vivo, 168 h, dose 5-300 mg/kg, time 7 day; in short: as §1
[31] = Acute toxicity in Swiss albino mouse assessed as body weight at 50 mg/kg, po administered once and observed for 7 days (reference value: 22.75 +/- 0.93 gm); settings: in vivo, 168 h, time 7 day
[32] = Acute toxicity in Swiss albino mouse assessed as effect on response of organism at 5 to 300 mg/kg, po administered once and observed for 7 days; settings: in vivo, 168 h, dose 5-300 mg/kg, time 7 day; in short: as §1
[33] = Acute toxicity in Swiss albino mouse assessed as SGOT level at 5 mg/kg, po administered once and observed for 7 days (reference value: 22.94 +/- 4.04 U/L); settings: in vivo, 168 h, time 7 day
[34] = Acute toxicity in Swiss albino mouse assessed as relative heart weight at 5 to 300 mg/kg, po administered once and observed for 7 days; settings: in vivo, 168 h, dose 5-300 mg/kg, time 7 day; in short: as §1
[35] = Acute toxicity in Swiss albino mouse assessed as absolute heart weight at 5 to 300 mg/kg, po administered once and observed for 7 days; settings: in vivo, 168 h, dose 5-300 mg/kg, time 7 day; in short: as §1

| Structure (SMILES) | Activity [1] [U/L] | Activity [2] [mg/dL] | Activity [3] | Activity [4] | Activity [5] [U/L] | Activity [6] [mg/dL] | Activity [7] [U/L] | Activity [8] [mg/dL] | Activity [9] [thousands/mm3] | Activity [10] [U/L] | Activity [11] [mg/mL] | Activity [12] [mg/mL] | Activity [13] [thousands/mm3] | Activity [14] | Activity [15] [U/L] | Activity [16] [mg/dL] | Activity [17] [million/mm3] | Activity [18] [mg/dL] | Activity [19] | Activity [20] [g/dL] | other results |
| --- | --- | --- | --- | --- | --- | --- | --- | --- | --- | --- | --- | --- | --- | --- | --- | --- | --- | --- | --- | --- | --- |
| COc1ccc2c(c1)c(Cc1ccc(OCCN(C)C)cc1)c(-c1cc(OC)c(OC)c(OC)c1)n2Cc1ccc(OCCN(C)C)cc1 | 14.47 | 0.14 | Non-Toxic | Non-Toxic | 27.73 | 0.36 | 98.7 | 0.35 | 6.73 | 97.53 | 1.61 | 1.93 | 5.53 | Non-Toxic | 16 | 112.13 | 9.45 | 0.12 | Non-Toxic | 15.96 | Activity [21]: 17.01 g/dL; Activity [22]: 121.96 mg/dL; Activity [23]: 21.92 U/L; Activity [24]: 106.88 U/L; Activity [25]: 16.59 g/dL; Activity [26]: 0.3 mg/dL; Activity [27]: 132.33 mg/dL; Activity [28]: 21.88 g; Activity [29]: 63.83 mg/dL; Activity [30]: Non-Toxic; Activity [31]: 21.31 g; Activity [32]: Non-Toxic; Activity [33]: 22.11 U/L; Activity [34]: Non-Toxic; Activity [35]: Non-Toxic |
| COc1ccc2c(c1)c(Cc1ccc(OC(C)CN(C)C)cc1)c(-c1cc(OC)c(OC)c(OC)c1)n2Cc1ccc(OC(C)CN(C)C)cc1 (stereo not given) | 11.82 | 0.12 | Non-Toxic | Non-Toxic | 33.25 | 0.36 | 74.12 | 0.39 | 6.23 | 87.76 | 1.57 | 1.66 | 5.6 | Non-Toxic | 19.12 | 117.25 | 7.96 | 0.12 | Non-Toxic | 15.54 | Activity [21]: 15.21 g/dL; Activity [22]: 108.65 mg/dL; Activity [23]: 33.28 U/L; Activity [24]: 84.85 U/L; Activity [25]: 15.83 g/dL; Activity [26]: 0.34 mg/dL; Activity [27]: 108.72 mg/dL; Activity [28]: 22.75 g; Activity [29]: 105.82 mg/dL; Activity [30]: Non-Toxic; Activity [31]: 23.48 g; Activity [32]: Non-Toxic; Activity [33]: 28.86 U/L; Activity [34]: Non-Toxic; Activity [35]: Non-Toxic |
